# How the values were obtained:
# [1] = biological target: T1, Apoptosis regulator Bcl-2 (Homo sapiens, UniProt P10415); test: Inhibition of 5-FAM-tagged Bid-BH3 peptide binding to Bcl2 (unknown origin) by fluorescence polarization assay
# [2] = biological target: Induced myeloid leukemia cell differentiation protein Mcl-1 (Homo sapiens, UniProt Q07820); test: Inhibition of 5-FAM-tagged Bid-BH3 peptide binding to Mcl1 (unknown origin) by fluorescence polarization assay
# In short: (§1)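 Competitive fluorescence polarization in which compounds displace labelled Bid-BH3 peptide from the Bcl-2 family protein, read as a fall in mP. IC50 taken from mP versus concentration. Ki calculated from IC50, Kd, and the peptide and protein concentrations.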
# [3] = system: K562; test: Antiproliferative activity against human K562 cells assessed as reduction in cell growth incubated for 48 hrs by MTT assay; assay type: functional, cell-based; details: K562, 48 h
# In short: (§2)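 PC-3, Jurkat and K562 cells grown in RPMI 1640 with 10% FBS at 37°C, 5% CO2. Cells seeded at 2000-4000 per well and left 8 h before compound addition at a range of concentrations. Exposure 48 h, then 0.5% MTT solution for 4 h. Formazan dissolved in DMSO and absorbance read at 570 nm. IC50 derived from concentrations and inhibitory ratios.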
# [4] = system: Jurkat; test: Induction of apoptosis in human Jurkat cells assessed as late apoptotic cells level at 20 uM incubated for 48 hrs by annexin-V/FITC and propidium iodide staining based flow cytometry (reference value: 6.29%); assay type: functional
# [5] = system: Jurkat; test: Induction of apoptosis in human Jurkat cells assessed as late apoptotic cells level at 40 uM incubated for 48 hrs by annexin-V/FITC and propidium iodide staining based flow cytometry (reference value: 6.29%); assay type: functional
# [6] = system: Jurkat; test: Induction of apoptosis in human Jurkat cells assessed as necrotic cells level at 20 uM incubated for 48 hrs by annexin-V/FITC and propidium iodide staining based flow cytometry (reference value: 6.29%); assay type: functional
# [7] = system: Jurkat; test: Antiproliferative activity against human Jurkat cells assessed as reduction in cell growth incubated for 48 hrs by MTT assay; assay type: functional, cell-based; in short: as §2
# [8] = system: Jurkat; test: Induction of apoptosis in human Jurkat cells assessed as viable cells level at 40 uM incubated for 48 hrs by annexin-V/FITC and propidium iodide staining based flow cytometry (reference value: 86.5%); assay type: functional
# [9] = system: Jurkat; test: Induction of apoptosis in human Jurkat cells assessed as viable cells level at 20 uM incubated for 48 hrs by annexin-V/FITC and propidium iodide staining based flow cytometry (reference value: 86.5%); assay type: functional
# [10] = system: Jurkat; test: Induction of apoptosis in human Jurkat cells assessed as early apoptotic cells level at 40 uM incubated for 48 hrs by annexin-V/FITC and propidium iodide staining based flow cytometry (reference value: 7.02%); assay type: functional
# [11] = biological target: Bcl-2-like protein 1 (Homo sapiens, UniProt Q07817); test: Inhibition of 5-FAM-tagged Bid-BH3 peptide binding to Bcl-XL (unknown origin) by fluorescence polarization assay; in short: as §1
# [12] = system: Jurkat; test: Induction of apoptosis in human Jurkat cells assessed as necrotic cells level at 40 uM incubated for 48 hrs by annexin-V/FITC and propidium iodide staining based flow cytometry (reference value: 6.29%); assay type: functional
# [13] = system: Jurkat; test: Induction of apoptosis in human Jurkat cells assessed as early apoptotic cells level at 20 uM incubated for 48 hrs by annexin-V/FITC and propidium iodide staining based flow cytometry (reference value: 7.02%); assay type: functional
# [14] = biological target: T1, Apoptosis regulator Bcl-2; test: Potency index, ratio of Ki for UMI77 to Ki for test compound for inhibition of 5-FAM-tagged Bid-BH3 peptide binding to Bcl2 (unknown origin) by fluorescence polarization assay
# [15] = biological target: T1, Apoptosis regulator Bcl-2; test: Potency index, ratio of Ki for WL276 to Ki for test compound for inhibition of 5-FAM-tagged Bid-BH3 peptide binding to Bcl2 (unknown origin) by fluorescence polarization assay
# [16] = system: PC-3; test: Antiproliferative activity against human PC3 cells assessed as reduction in cell growth incubated for 48 hrs by MTT assay; assay type: functional, cell-based; details: PC-3, 48 h; in short: as §2
# [17] = biological target: T1, Apoptosis regulator Bcl-2; test: Inhibition of 5-FAM-tagged Bid-BH3 peptide binding to Bcl2 (unknown origin) at 100 uM by fluorescence polarization assay relative to untreated control
# T1 sequence (P10415 whole entry): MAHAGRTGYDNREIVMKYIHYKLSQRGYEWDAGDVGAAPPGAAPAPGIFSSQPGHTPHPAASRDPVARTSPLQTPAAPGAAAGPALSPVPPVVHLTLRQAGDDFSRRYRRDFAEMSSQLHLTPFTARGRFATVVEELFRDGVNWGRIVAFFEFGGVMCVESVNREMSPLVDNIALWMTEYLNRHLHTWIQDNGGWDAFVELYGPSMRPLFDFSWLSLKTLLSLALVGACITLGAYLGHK
# Bcl-2-like protein 1, sequence (Q07817 whole entry): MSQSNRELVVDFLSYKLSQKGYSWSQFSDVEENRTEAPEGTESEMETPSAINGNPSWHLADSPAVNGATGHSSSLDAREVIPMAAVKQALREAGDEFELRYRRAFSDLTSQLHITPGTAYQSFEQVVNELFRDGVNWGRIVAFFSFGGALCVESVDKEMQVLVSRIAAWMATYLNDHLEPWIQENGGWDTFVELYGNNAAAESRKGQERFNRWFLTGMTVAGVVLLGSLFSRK
# Induced myeloid leukemia cell differentiation protein Mcl-1, sequence (Q07820 whole entry): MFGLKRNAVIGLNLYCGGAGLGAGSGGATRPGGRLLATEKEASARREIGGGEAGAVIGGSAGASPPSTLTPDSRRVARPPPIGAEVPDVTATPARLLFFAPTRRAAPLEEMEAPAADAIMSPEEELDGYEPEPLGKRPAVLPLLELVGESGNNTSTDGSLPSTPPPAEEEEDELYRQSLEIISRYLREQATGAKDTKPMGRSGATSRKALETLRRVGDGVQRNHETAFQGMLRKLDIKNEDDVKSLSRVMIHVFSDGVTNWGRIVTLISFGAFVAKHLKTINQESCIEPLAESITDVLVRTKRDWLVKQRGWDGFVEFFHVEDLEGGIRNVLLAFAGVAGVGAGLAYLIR
Compound,Ki ([1]; read-out: Ki) [µM],Ratio Ki [14],Ratio Ki [15],further results
COc1ccc2c(c1)c(CC(=O)N[C@@H](Cc1ccccc1)C(=O)NS(=O)(=O)c1ccccc1)c(C)n2C(=O)c1ccc(Cl)cc1,,,,Ki [1]: Not Active
Cc1ccc(S(=O)(=O)NC(=O)[C@H](Cc2ccccc2)N2C(=O)/C(=C/c3ccc(-c4ccccc4)cc3)SC2=S)cc1,1.5,,,Ki [2]: 1.1 µM; IC50 [3]: 42.3 µM; Activity [4]: 13.6%; Activity [5]: 16.8%; Activity [6]: 0.22%; IC50 [7]: 31.8 µM; Activity [8]: 65.5%; Activity [9]: 70.7%; Activity [10]: 17.4%; Ki ([11]; read-out: Ki): 1.3 µM; Activity [12]: 0.3%; Activity [13]: 15.5%
COc1ccc2c(c1)c(CC(=O)N[C@@H](Cc1ccc(OCc3ccccc3)cc1)C(=O)NS(=O)(=O)c1ccc(Br)cc1)c(C)n2C(=O)c1ccc(Cl)cc1,0.53,5 to 6,2 to 3,
O=C(O)CSc1cc(NS(=O)(=O)c2ccc(Br)cc2)c2ccccc2c1O,2.9,,,Ki [2]: 0.18 µM; Ki ([11]; read-out: Ki): 7.85 µM
COc1ccc2c(c1)c(CC(=O)N[C@@H](Cc1ccc(OCc3ccc4ccccc4c3)cc1)C(=O)NS(=O)(=O)c1ccc(Cl)c([N+](=O)[O-])c1)c(C)n2C(=O)c1ccc(Cl)cc1,0.56,5 to 6,2 to 3,
COc1ccc2c(c1)c(CC(=O)NCC(=O)NS(=O)(=O)c1ccc(Br)cc1)c(C)n2C(=O)c1ccc(Cl)cc1,,,,Ki [1]: Not Active
COc1ccc2c(c1)c(CC(=O)NCC(=O)NS(=O)(=O)c1ccc(Cl)c([N+](=O)[O-])c1)c(C)n2C(=O)c1ccc(Cl)cc1,,,,inhibition [17]: 94%; Ki [1]: Not Active
COc1ccc2c(c1)c(CC(=O)N[C@@H](Cc1ccc(OCc3ccc([N+](=O)[O-])cc3)cc1)C(=O)NS(=O)(=O)c1ccc(Br)cc1)c(C)n2C(=O)c1ccc(Cl)cc1,0.63,5 to 6,2 to 3,
COc1ccc2c(c1)c(CC(=O)N[C@H](C(=O)NS(=O)(=O)c1ccc(Cl)c([N+](=O)[O-])c1)C(C)C)c(C)n2C(=O)c1ccc(Cl)cc1,,,,Ki [1]: Not Active
COc1ccc2c(c1)c(CC(=O)N[C@@H](C)C(=O)NS(=O)(=O)c1ccc(Cl)c([N+](=O)[O-])c1)c(C)n2C(=O)c1ccc(Cl)cc1,,,,Ki [1]: Not Active
COc1ccc2c(c1)c(CC(=O)N[C@@H](Cc1ccc(OCc3ccc([N+](=O)[O-])cc3)cc1)C(=O)NS(=O)(=O)c1ccc(Cl)c([N+](=O)[O-])c1)c(C)n2C(=O)c1ccc(Cl)cc1,0.51,5 to 6,2 to 3,
COc1ccc2c(c1)c(CC(=O)N[C@@H](CCSC)C(=O)NS(=O)(=O)c1ccc(Cl)c([N+](=O)[O-])c1)c(C)n2C(=O)c1ccc(Cl)cc1,> 5,,,
CCC(C)[C@H](NC(=O)Cc1c(C)n(C(=O)c2ccc(Cl)cc2)c2ccc(OC)cc12)C(=O)NS(=O)(=O)c1ccc(Cl)c([N+](=O)[O-])c1 (some centres not stated),4.9,,,

# More lines, main results first:
Ki ([1]; read-out: Ki) [µM],Ratio Ki [14],Ratio Ki [15],Compound,further results
> 5,,,COc1ccc2c(c1)c(CC(=O)N[C@@H](Cc1c[nH]c3ccccc13)C(=O)NS(=O)(=O)c1ccc(Cl)c([N+](=O)[O-])c1)c(C)n2C(=O)c1ccc(Cl)cc1,
> 5,,,COc1ccc(C[C@H](NC(=O)Cc2c(C)n(C(=O)c3ccc(Cl)cc3)c3ccc(OC)cc23)C(=O)NS(=O)(=O)c2ccc(Cl)c([N+](=O)[O-])c2)cc1,
0.56,5 to 6,2 to 3,COc1ccc2c(c1)c(CC(=O)N[C@@H](Cc1ccc(OCc3ccc(C)cc3)cc1)C(=O)NS(=O)(=O)c1ccc(Cl)c([N+](=O)[O-])c1)c(C)n2C(=O)c1ccc(Cl)cc1,
0.47,5 to 6,2 to 3,COc1ccc2c(c1)c(CC(=O)N[C@@H](Cc1ccc(OCc3ccc(C#N)cc3)cc1)C(=O)NS(=O)(=O)c1ccc(Cl)c([N+](=O)[O-])c1)c(C)n2C(=O)c1ccc(Cl)cc1,Ki [2]: 0.53 µM; IC50 [3]: 49.2 µM; IC50 [7]: 83.5 µM; IC50 [16]: 39.3 µM; Ki [11]: Not Active
0.67,5 to 6,2 to 3,COc1ccc2c(c1)c(CC(=O)N[C@@H](Cc1ccc(OCc3ccccc3C#N)cc1)C(=O)NS(=O)(=O)c1ccc(Cl)c([N+](=O)[O-])c1)c(C)n2C(=O)c1ccc(Cl)cc1,
> 5,,,COc1ccc2c(c1)c(CC(=O)N[C@@H](Cc1ccccc1)C(=O)NS(=O)(=O)c1ccc(Br)cc1)c(C)n2C(=O)c1ccc(Cl)cc1,
1.3,,,CCCOc1ccc(C[C@H](NC(=O)Cc2c(C)n(C(=O)c3ccc(Cl)cc3)c3ccc(OC)cc23)C(=O)NS(=O)(=O)c2ccc(Cl)c([N+](=O)[O-])c2)cc1,
> 5,,,COc1ccc(C[C@H](NC(=O)Cc2c(C)n(C(=O)c3ccc(Cl)cc3)c3ccc(OC)cc23)C(=O)NS(=O)(=O)c2ccc(Br)cc2)cc1,
0.45,5 to 6,2 to 3,COc1ccc2c(c1)c(CC(=O)N[C@@H](Cc1ccc(OCc3ccccc3Br)cc1)C(=O)NS(=O)(=O)c1ccc(Cl)c([N+](=O)[O-])c1)c(C)n2C(=O)c1ccc(Cl)cc1,Ki [2]: 0.52 µM; IC50 [3]: 41.5 µM; IC50 [7]: 34 µM; IC50 [16]: 36.1 µM; Ki [11]: Not Active
0.44,5 to 6,2 to 3,COc1ccc2c(c1)c(CC(=O)N[C@@H](Cc1ccc(OCc3cccc(C#N)c3)cc1)C(=O)NS(=O)(=O)c1ccc(Cl)c([N+](=O)[O-])c1)c(C)n2C(=O)c1ccc(Cl)cc1,Ki [2]: 0.48 µM; IC50 [3]: 51.6 µM; IC50 [7]: 55.2 µM; IC50 [16]: 38.2 µM; Ki [11]: Not Active
0.48,5 to 6,2 to 3,COc1cccc(COc2ccc(C[C@H](NC(=O)Cc3c(C)n(C(=O)c4ccc(Cl)cc4)c4ccc(OC)cc34)C(=O)NS(=O)(=O)c3ccc(Cl)c([N+](=O)[O-])c3)cc2)c1,IC50 [3]: 36.2 µM; IC50 [7]: 35.9 µM; IC50 [16]: 31.7 µM
0.59,,,COc1ccc2c(c1)c(CC(=O)N[C@@H](Cc1ccc(Br)cc1)C(=O)NS(=O)(=O)c1ccc(Cl)c([N+](=O)[O-])c1)c(C)n2C(=O)c1ccc(Cl)cc1,
> 5,,,COc1ccc2c(c1)c(CC(=O)N[C@@H](CC(C)C)C(=O)NS(=O)(=O)c1ccc(Cl)c([N+](=O)[O-])c1)c(C)n2C(=O)c1ccc(Cl)cc1,
0.52,5 to 6,2 to 3,COc1ccc2c(c1)c(CC(=O)N[C@@H](Cc1ccc(OCc3ccccc3)cc1)C(=O)NS(=O)(=O)c1ccc(Cl)c([N+](=O)[O-])c1)c(C)n2C(=O)c1ccc(Cl)cc1,
> 5,,,COc1ccc2c(c1)c(CC(=O)N[C@@H](Cc1ccc(OC(C)C)cc1)C(=O)NS(=O)(=O)c1ccc(Cl)c([N+](=O)[O-])c1)c(C)n2C(=O)c1ccc(Cl)cc1,
> 5,,,COc1ccc2c(c1)c(CC(=O)N[C@@H](Cc1ccccc1)C(=O)NS(=O)(=O)c1ccc(Cl)c([N+](=O)[O-])c1)c(C)n2C(=O)c1ccc(Cl)cc1,
0.43,5 to 6,2 to 3,COc1ccc2c(c1)c(CC(=O)N[C@@H](Cc1ccc(OCc3cccc(C)c3)cc1)C(=O)NS(=O)(=O)c1ccc(Cl)c([N+](=O)[O-])c1)c(C)n2C(=O)c1ccc(Cl)cc1,Ki [2]: 0.49 µM; IC50 [3]: 38.8 µM; IC50 [7]: 30.3 µM; IC50 [16]: 28.6 µM; Ki [11]: Not Active

# Reference: ChEMBL document CHEMBL4340551, “Design, synthesis and preliminary bioactivity studies of indomethacin derivatives as Bcl-2/Mcl-1 dual inhibitors” (Bioorg Med Chem, 2019)
